Reference: ChEMBL document CHEMBL1155452, “Oncocin (VDKPPYLPRPRPPRRIYNR-NH2): a novel antibacterial peptide optimized against gram-negative human pathogens” (J Med Chem, 2010)

Tests used:
[1] = test system: Enterobacter cloacae; experiment: Antimicrobial activity against Enterobacter cloacae Ha088 after 20 hrs by broth microdilution method; assay type: functional; details: Ha088, 20 h
Procedure, shortened: (§1)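 Pathogens grown overnight on Columbia agar. Colonies suspended in 0.9% saline to OD 0.1, diluted 1:300 in 1% TSB, final (1-2) × 10^5 cfu/well. Peptides 2-fold serially diluted in 1% TSB from 128 to typically 0.5 μg/mL. Incubation at 37 °C; A595 read after 20 ± 2 h. MIC is the lowest concentration with absorbance not above medium only. Triplicate.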

[2] = test system: Proteus vulgaris; experiment: Antimicrobial activity against Proteus vulgaris ICB 9081 after 20 hrs by broth microdilution method; assay type: functional; details: ICB 9081, 20 h; procedure, shortened: as §1
[3] = test system: SH-SY5Y; experiment: Cytotoxicity against human SH-SY5Y cells at 600 ug/ml after 24 hrs by MTT assay; assay type: cell-based
Procedure, shortened: (§2)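 HeLa (1.5 × 10^4/well, seeded overnight) or SH-SY5Y (2 × 10^4/well, differentiated 5 days with 10 μM trans-retinoic acid) in DMEM/Ham's F-12 with 5% or 15% FBS. Peptide added at 600 μg/mL for 24 h at 37 °C, 5% CO2. MTT 0.5 mg/mL for 4 h, then SDS/HCl for 16 h; A590 read against 650 nm. Normalized to PBS (100%); DMSO 12% as positive control.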

[4] = test system: Micrococcus luteus; experiment: Antibacterial activity against Micrococcus luteus ATCC 10240 after 20 hrs by broth microdilution assay; assay type: functional; details: ATCC 10240, 20 h
Procedure, shortened: (§3)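 Nutrient-broth overnight cultures diluted in 1% TSB; E. coli BL21AI 7.5 × 10^5 cells/well, M. luteus ATCC 10240 2 × 10^6 cells/well. Peptides serially 2-fold diluted in 1% TSB from 128 to typically 0.5 μg/mL. Incubation at 37 °C; A595 read after 20 ± 2 h. MIC is the lowest concentration with absorbance not above medium only. Triplicate.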

[5] = test system: Pseudomonas aeruginosa; experiment: Antimicrobial activity against Pseudomonas aeruginosa PAO1 after 20 hrs by broth microdilution method; assay type: functional; details: PAO1, 20 h
Procedure, shortened: (§4)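 Pathogenic strains grown overnight on Columbia agar, colonies suspended in 0.9% saline to OD 0.1, diluted 1:300 in 1% TSB; final (1-2) × 10^5 cfu/well. Peptides 2-fold serially diluted in 1% TSB from 128 μg/mL, typically to 0.5 μg/mL. Incubated 37 °C, absorbance at 595 nm after 20 ± 2 h, in triplicate; MIC = lowest concentration with absorbance not exceeding medium only.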

[6] = test system: Stenotrophomonas; experiment: Antimicrobial activity against Stenotrophomonas ICB 7569 after 20 hrs by broth microdilution method; assay type: functional; details: ICB 7569, 20 h; procedure, shortened: as §1
[7] = test system: Klebsiella pneumoniae; experiment: Antimicrobial activity against Klebsiella pneumoniae 57 USA after 20 hrs by broth microdilution method; assay type: functional; procedure, shortened: as §1
[8] = test system: Klebsiella pneumoniae; experiment: Antimicrobial activity against Klebsiella pneumoniae 8085 after 20 hrs by broth microdilution method; assay type: functional; details: Klebsiella pneumoniae, 8085, 20 h; procedure, shortened: as §1
[9] = test system: Proteus vulgaris; experiment: Antimicrobial activity against Proteus vulgaris ICB 9095 after 20 hrs by broth microdilution method; assay type: functional; details: ICB 9095, 20 h; procedure, shortened: as §1
[10] = test system: Acinetobacter baumannii; experiment: Antimicrobial activity against Acinetobacter baumannii ICB 14073 after 20 hrs by broth microdilution method; assay type: functional; details: ICB 14073, 20 h; procedure, shortened: as §1
[11] = test system: Klebsiella pneumoniae; experiment: Antimicrobial activity against Klebsiella pneumoniae ATCC 12657 after 20 hrs by broth microdilution method; assay type: functional; details: ATCC 12657, 20 h; procedure, shortened: as §1
[12] = test system: Pseudomonas aeruginosa; experiment: Antimicrobial activity against Pseudomonas aeruginosa DSM 3227 after 20 hrs by broth microdilution method; assay type: functional; details: DSM 3227, 20 h; procedure, shortened: as §4
[13] = test system: Pseudomonas aeruginosa; experiment: Antimicrobial activity against Pseudomonas aeruginosa 70108001 after 20 hrs by broth microdilution method; assay type: functional; details: Pseudomonas aeruginosa, 70108001, 20 h; procedure, shortened: as §4
[14] = test system: Pseudomonas aeruginosa; experiment: Antimicrobial activity against Pseudomonas aeruginosa 60909001 after 20 hrs by broth microdilution method; assay type: functional; details: Pseudomonas aeruginosa, 60909001, 20 h; procedure, shortened: as §4
[15] = Stability in 25% mouse serum assessed as half life at 75 ug/ml by MALDI-TOF-MS analysis; assay type: ADME, cell-free
Procedure, shortened: (§5)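 Peptide at 75 μg/mL final in pooled mouse serum (undiluted or 25% v:v aqueous), 37 °C. Triplicate aliquots taken at 0, 30, 60, 120 and 240 min and precipitated with 3% TCA on ice for 10 min. Supernatant neutralized with NaOH and analysed by RP-HPLC on C18 with TFA-containing gradient. Amounts expressed relative to 0 min; metabolites identified by MALDI-TOF-MS.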

[16] = test system: Pseudomonas aeruginosa; experiment: Antimicrobial activity against Pseudomonas aeruginosa ATCC 27853 after 20 hrs by broth microdilution method; assay type: functional; details: ATCC 27853, 20 h; procedure, shortened: as §4
[17] = test system: Acinetobacter baumannii; experiment: Antimicrobial activity against Acinetobacter baumannii ICB 14072 after 20 hrs by broth microdilution method; assay type: functional; details: ICB 14072, 20 h; procedure, shortened: as §1
[18] = test system: Acinetobacter baumannii; experiment: Antimicrobial activity against Acinetobacter baumannii ICB 14067 after 20 hrs by broth microdilution method; assay type: functional; details: ICB 14067, 20 h; procedure, shortened: as §1
[19] = test system: Escherichia coli; experiment: Antimicrobial activity against Escherichia coli Neumann after 20 hrs by broth microdilution method; assay type: functional; procedure, shortened: as §1
[20] = test system: Escherichia coli; experiment: Antimicrobial activity against Escherichia coli 70430001 after 20 hrs by broth microdilution method; assay type: functional; details: Escherichia coli, 70430001, 20 h; procedure, shortened: as §1
[21] = test system: Enterobacter cloacae; experiment: Antimicrobial activity against Enterobacter cloacae Ha089 after 20 hrs by broth microdilution method; assay type: functional; details: Ha089, 20 h; procedure, shortened: as §1
[22] = test system: Escherichia coli; experiment: Antimicrobial activity against Escherichia coli 70502001 after 20 hrs by broth microdilution method; assay type: functional; details: Escherichia coli, 70502001, 20 h; procedure, shortened: as §1
[23] = Drug uptake in Escherichia coli BL21 AI assessed as intracellular localization at 30 ug/ml after 20 mins by confocal fluorescence microscopy; assay type: ADME, cell-based; details: escherichia coli bl21, 20 min; in the assay text read “30 uM” for “30 ug/ml”
Procedure, shortened: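 E. coli BL21 AI overnight culture diluted to 1.5 × 10^7 cells/mL in 1% TSB. 5(6)-Carboxyfluorescein N-terminally labelled peptide added at 30 μmol/L final, with 60-fold molar excess of TAMRA to quench extracellular fluorescence. Imaged at room temperature at 20 and 50 min by confocal laser scanning microscopy (488 nm excitation), with phase contrast.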

[24] = test system: Klebsiella pneumoniae; experiment: Antimicrobial activity against Klebsiella pneumoniae 63 after 20 hrs by broth microdilution method; assay type: functional; details: Klebsiella pneumoniae, 63, 20 h; procedure, shortened: as §4
[25] = test system: Enterobacter cloacae; experiment: Antimicrobial activity against Enterobacter cloacae 34654 after 20 hrs by broth microdilution method; assay type: functional; details: Enterobacter cloacae, 34654, 20 h; procedure, shortened: as §1
[26] = test system: Escherichia coli; experiment: Antibacterial activity against Escherichia coli BL21 AI after 20 hrs by broth microdilution assay; assay type: functional; procedure, shortened: as §3
[27] = test system: Escherichia coli; experiment: Antimicrobial activity against Escherichia coli 8474 after 20 hrs by broth microdilution method; assay type: functional; details: Escherichia coli, 8474, 20 h; procedure, shortened: as §1
[28] = test system: Klebsiella pneumoniae; experiment: Antimicrobial activity against Klebsiella pneumoniae ATCC 27799 after 20 hrs by broth microdilution method; assay type: functional; details: ATCC 27799, 20 h; procedure, shortened: as §4
[29] = test system: Serum; experiment: Stability in 25% mouse serum assessed as peptide-13 level at 75 ug/ml after 2 hrs by MALDI-TOF-MS analysis; assay type: ADME, cell-free; procedure, shortened: as §5
[30] = test system: Pseudomonas aeruginosa; experiment: Antimicrobial activity against Pseudomonas aeruginosa 60811001 after 20 hrs by broth microdilution method; assay type: functional; details: Pseudomonas aeruginosa, 60811001, 20 h; procedure, shortened: as §4
[31] = test system: HeLa; experiment: Cytotoxicity against human HeLa cells at 600 ug/ml after 24 hrs by MTT assay; assay type: cell-based; procedure, shortened: as §2

For H-VDKPPYLPRPRPPRRIYNR-NH2 [ONCOCIN], the MIC [1] was 0.125 µg/mL, the MIC [2] was 4 µg/mL and the Activity [3] was “Non-toxic”. It also gave an MIC [4] of 8 µg/mL, an MIC [5] of 2 µg/mL and an MIC [6] of 8 µg/mL. For the same substance, the MIC [7] was 0.25 µg/mL, the MIC [8] was 0.5 µg/mL and the MIC [9] was 4 µg/mL. The MIC [10] was 2 µg/mL, the MIC [11] was 0.5 µg/mL and the MIC [12] was 4 µg/mL. The MIC [13] was 4 µg/mL, the MIC [14] was 2 µg/mL and the half-life at 75 ug/ml [15] was 1.17 h. The MIC [16] was 4 µg/mL, the MIC [17] was 1 µg/mL and the MIC [18] was 1 µg/mL. For the same substance, the MIC [19] was 2 µg/mL, the MIC [20] was 1 µg/mL and the MIC [21] was 0.125 µg/mL. The MIC [22] was 1 µg/mL, the Activity [23] was “Active” and the MIC [24] was 8 µg/mL. The MIC [25] was 0.25 µg/mL, the MIC [26] was 4 µg/mL and the MIC [27] was 0.5 µg/mL. It also gave an MIC [28] of 1 µg/mL, an Activity [29] of 20% and an MIC [30] of 2 µg/mL. The Activity [31] was “Non-toxic”.
